Activity and inhibition data for 14 compounds are collected here from ChEMBL document CHEMBL1152830, “Synthesis of 2-sulfanyl-6-methyl-1,4-dihydropyrimidines as a new class of antifilarial agents” (Eur J Med Chem, 2008).

The subject of data set [1] is Brugia malayi. The data set is described as follows: Antifilarial activity against Brugia malayi sub-periodic strain assessed as complete loss of motility at 100 uM. It counts as functional, organism-based. In outline: (§1)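 Adult B. malayi worms kept in vitro with compound, then motility scored. The worms were also moved to fresh drug-free medium at 37 °C for 30 min to judge whether paralysis was irreversible. The vehicle served as control.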

Data set [2] concerns Brugia malayi. Kind of data set: Antifilarial activity against Brugia malayi sub-periodic strain at 100 uM by MTT reduction assay. Format: functional. In short, it runs like this:
(§2)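 MTT reduction was measured on adult B. malayi worms after in vitro drug exposure. Each result is percent inhibition of MTT reduction relative to vehicle control, given as mean ± SD.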
(Tetrazolium dyes change colour on reduction, which living cells bring about.)

The subject of data set [3] is Brugia malayi. The data set is described as follows: Antifilarial activity against Brugia malayi sub-periodic strain assessed as motility at 100 uM. It counts as functional, organism-based. In outline:
as §1

Data set [4] relates to Brugia malayi. Kind of data set: Antifilarial activity against Brugia malayi sub-periodic strain assessed as sluggish motility at 25 uM. Format: functional, organism-based. In short, it runs like this: as §1
Data set [5] deals with Brugia malayi. The data set is described as follows: Antifilarial activity against Brugia malayi sub-periodic strain assessed as complete loss of motility at 50 uM. Format: functional, organism-based. In outline:
as §1

Data set [6] concerns Brugia malayi. The data set is described as follows: Antifilarial activity against Brugia malayi sub-periodic strain at 50 uM by MTT reduction assay. It counts as functional. In outline: as §2
Data set [7] concerns Brugia malayi. The data set is described as follows: Antifilarial activity against Brugia malayi sub-periodic strain at 25 uM by MTT reduction assay. Format: functional. In outline: as §2
Data set [8] deals with Brugia malayi. The data set is described as follows: Antifilarial activity against Brugia malayi sub-periodic strain in Mastomys coucha assessed as microfilarial count at 100 mg/kg, ip for 5 days measured after 8 days. Format: functional. The following applies: route intraperitoneal.
For data set [9], the system named is Brugia malayi. Kind of data set: Antifilarial activity against Brugia malayi sub-periodic strain in Mastomys coucha assessed as reduction in worm burden at 100 mg/kg, ip for 5 days relative to control. Format: functional. Further details: scale not given: the % may be the effect or the level left. To be noted: route intraperitoneal.
In data set [10] the test system is Brugia malayi. The data set is described as follows: Embryostatic activity against Brugia malayi sub-periodic strain in Mastomys coucha assessed as sterilized female worms at 100 mg/kg, ip for 5 days. Format: functional. The following applies: route intraperitoneal.
A further data set concerns Mastomys coucha. The data set is described as follows: Toxicity against Mastomys coucha assessed as mortality at 50 to 100 mg/kg, ip for 5 days measured after 15 days. More on the design: dose 50-100 mg/kg, route intraperitoneal. It counts as organism-based. To be noted: in vivo, 360 h. In outline: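 Normal (uninfected) Mastomys coucha received the compound i.p. once daily for 5 days. Animals were watched for mortality and for adverse effects on general and gross health during dosing and for up to 15 days after treatment.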

In data set [11] the test system is Brugia malayi. Kind of data set: Antifilarial activity against Brugia malayi sub-periodic strain assessed as motility at 50 uM. It counts as functional, organism-based. In short, it runs like this:
as §1

The test system of data set [12] is Brugia malayi. Kind of data set: Antifilarial activity against Brugia malayi sub-periodic strain assessed as motility at 200 uM. Format: functional, organism-based. In short, it runs like this: as §1
In data set [13] the test system is Brugia malayi. The data set is described as follows: Antifilarial activity against Brugia malayi sub-periodic strain assessed as sluggish motility at 400 uM. Format: functional, organism-based. In short, it runs like this:
as §1

Data set [14] concerns Brugia malayi. Kind of data set: Antifilarial activity against Brugia malayi sub-periodic strain at 400 uM by MTT reduction assay. It counts as functional, organism-based. In outline:
as §2

In data set [15] the test system is Brugia malayi. Kind of data set: Antifilarial activity against Brugia malayi sub-periodic strain at 200 uM by MTT reduction assay. Format: functional, organism-based. In outline:
as §2

Data set [16] relates to Brugia malayi. Kind of data set: Antifilarial activity against Brugia malayi sub-periodic strain in Mastomys coucha assessed as microfilarial count at 25 mg/kg, ip for 5 days measured after 8 days. Format: functional. The following applies: route intraperitoneal.
The subject of data set [17] is Brugia malayi. Kind of data set: Antifilarial activity against Brugia malayi sub-periodic strain in Mastomys coucha assessed as reduction in worm burden at 25 mg/kg, ip for 5 days relative to control. It counts as functional. Further details: scale not given: the % may be the effect or the level left. To be noted: route intraperitoneal.
The test system of data set [18] is Brugia malayi. The data set is described as follows: Embryostatic activity against Brugia malayi sub-periodic strain in Mastomys coucha assessed as sterilized female worms at 25 mg/kg, ip for 5 days. Format: functional. The following applies: route intraperitoneal.
For data set [19], the system named is Brugia malayi. Kind of data set: Antifilarial activity against transplanted adult worms of Brugia malayi sub-periodic strain in Meriones unguiculatus assessed as reduction in worm burden 12.5 mg/kg, ip for 5 days relative to control. More on the design: dose 12.5 mg/kg. Format: functional, organism-based. In outline:
(§3)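 Meriones unguiculatus (jirds) carrying transplanted adult B. malayi were dosed i.p. once daily for 5 days, 5 animals per group. Microfilariae in the peritoneal cavity were checked. Live male and female worms and sterilized females were counted. Results are percent relative to untreated controls, given as mean ± SD.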

In data set [20] the test system is Brugia malayi. Kind of data set: Embryostatic activity against transplanted adult worms of Brugia malayi sub-periodic strain in Meriones unguiculatus assessed as sterilized female worms at 12.5 mg/kg, ip for 5 days. Format: functional. The following applies: route intraperitoneal. In outline: as §3
The test system of data set [21] is Brugia malayi. Kind of data set: Antifilarial activity against Brugia malayi sub-periodic strain assessed as motility at 25 uM. It counts as functional, organism-based. In short, it runs like this:
as §1

The subject of data set [22] is Brugia malayi. The data set is described as follows: Antifilarial activity against Brugia malayi sub-periodic strain assessed as complete loss of motility at 25 uM. Format: functional, organism-based. In outline:
as §1

Data set [23] deals with Brugia malayi. Kind of data set: Antifilarial activity against Brugia malayi sub-periodic strain in Mastomys coucha assessed as microfilarial count at 50 mg/kg, ip for 5 days measured after 8 days. The following applies: route intraperitoneal. Format: functional.
The test system of data set [24] is Brugia malayi. Kind of data set: Antifilarial activity against Brugia malayi sub-periodic strain in Mastomys coucha assessed as reduction in worm burden at 50 mg/kg, ip for 5 days relative to control. Format: functional. Further details: scale not given: the % may be the effect or the level left. The following applies: route intraperitoneal.
For data set [25], the system named is Brugia malayi. The data set is described as follows: Embryostatic activity against Brugia malayi sub-periodic strain in Mastomys coucha assessed as sterilized female worms at 50 mg/kg, ip for 5 days. It counts as functional. The following applies: route intraperitoneal.
Data set [26] concerns Brugia malayi. The data set is described as follows: Antifilarial activity against transplanted adult worms of Brugia malayi sub-periodic strain in Meriones unguiculatus assessed as reduction in worm burden 100 mg/kg, ip for 5 days relative to control. To be noted: route intraperitoneal. More on the design: scale not given: the % may be the effect or the level left. It counts as functional. In outline:
as §3

Data set [27] concerns Brugia malayi. Kind of data set: Embryostatic activity against transplanted adult worms of Brugia malayi sub-periodic strain in Meriones unguiculatus assessed as sterilized female worms at 100 mg/kg, ip for 5 days. It counts as functional. The following applies: route intraperitoneal. In short, it runs like this:
as §3

Molecules are shown by their SMILES. Activity calls are given as the source filed them. The calls are words filed in the database; no cut-off is given here.

For orientation: inhibition means how much of the control response was suppressed.

Take `CCCCSC1=NC(c2cccc([N+](=O)[O-])c2)C(C(=O)OCC)=C(C)N1` (centres undefined): in the data set on Brugia malayi [1], the outcome was Active. In the data set on Brugia malayi [2], this compound had an inhibition at 100 µM of 25.7%.

Turning to `CCCCCSC1=NC(c2cccc3ccccc23)C(C(=O)OCC)=C(C)N1` (centres undefined), the outcome with Brugia malayi [3] was inactive. The inhibition entry in the data set with Brugia malayi [2] was “inactive”.

As for `CCCCSC1=NC(c2cccc3ccccc23)C(C(=O)OCC)=C(C)N1` (centres undefined), the outcome in the data set with Brugia malayi [4], with Brugia malayi [1] and with Brugia malayi [5] was Active. Besides, the inhibition at 100 µM in the data set with Brugia malayi [2] came to 49%. Also, in the data set on Brugia malayi [6], the inhibition result is “inactive”. Besides, the inhibition at 25 µM in the data set on Brugia malayi [7] came out at 30.4%. The Activity was 47.33 in the data set with Brugia malayi [8], 0% in the data set on Brugia malayi [9], 25.77% in the data set with Brugia malayi [10] and “Non-toxic” with Mastomys coucha.

As for `CCN(CC)C(=O)N1CCN(C)CC1.O=C(O)CC(O)(CC(=O)O)C(=O)O` [DIETHYLCARBAMAZINE CITRATE], the outcome in the data set with Brugia malayi [3], in the data set with Brugia malayi [11], with Brugia malayi [12] and in the data set on Brugia malayi [19] was inactive. For the same compound, in the data set with Brugia malayi [13], the result was Active. The inhibition result in the data set with Brugia malayi [2], in the data set on Brugia malayi [6], in the data set on Brugia malayi [14] and in the data set on Brugia malayi [15] was “inactive” each time. Moreover, the Activity is on record as 20.33 in the data set with Brugia malayi [16], 0% in the data set with Brugia malayi [17], 29.7% in the data set with Brugia malayi [18] and 10.53% with Brugia malayi [20].

Take `CCOC(=O)C1=C(C)NC(SCc2ccccc2)=NC1c1cccc([N+](=O)[O-])c1` (centres undefined): the result in the data set with Brugia malayi [1] was Active. Besides, 100 µM produced 43.1% inhibition with Brugia malayi [2].

`CCCCCSC1=NC(c2ccc(OC)cc2)C(C(=O)OCC)=C(C)N1` (centres undefined): in the data set with Brugia malayi [3], the result was inactive. Moreover, in the data set with Brugia malayi [2], the inhibition at 100 µM was 22.4%.

Take `CCCCCSC1=NC(c2ccc(Cl)cc2)C(C(=O)OCC)=C(C)N1` (centres undefined): the outcome in the data set with Brugia malayi [3] was inactive. The inhibition result with Brugia malayi [2] is “inactive”.

Regarding `CCOC(=O)C1=C(C)NC(SCc2ccccc2)=NC1c1ccc(OC)cc1` (centres undefined), the result in the data set with Brugia malayi [4], with Brugia malayi [1] and with Brugia malayi [5] was Active. Further, in the data set with Brugia malayi [2], the inhibition at 100 µM amounted to 52.1%. For the same compound, 50 µM produced 19.3% inhibition with Brugia malayi [6]. For the same compound, the inhibition entry in the data set with Brugia malayi [7] was “inactive”. Moreover, the Activity was 89.7 in the data set on Brugia malayi [8], 19.66% in the data set on Brugia malayi [9], 34.58% in the data set on Brugia malayi [10] and “Non-toxic” in the data set with Mastomys coucha.

`CCCCCCCCCCCCCCSC1=NC(c2ccc(F)cc2)C(C(=O)OCC)=C(C)N1` (centres undefined): in the data set on Brugia malayi [11], the result was inactive. Also, in the data set on Brugia malayi [1], the outcome was Active. The inhibition entry in the data set on Brugia malayi [2] and in the data set with Brugia malayi [6] was “inactive” in each case.

As for `CCCCCCCCCCCCCCSC1=NC(c2cccc3ccccc23)C(C(=O)OCC)=C(C)N1` (centres undefined), the outcome with Brugia malayi [1] was Active. At 100 µM the inhibition in the data set with Brugia malayi [2] was 24.3%.

For `CCCCCSC1=NC(c2cccc([N+](=O)[O-])c2)C(C(=O)OCC)=C(C)N1` (centres undefined), the result with Brugia malayi [3] was inactive. In the data set on Brugia malayi [2], this compound came in with an inhibition at 100 µM of 15.4%.

`CCOC(=O)C1=C(C)NC(SCc2ccccc2)=NC1c1cccc2ccccc12` (centres undefined): in the data set with Brugia malayi [1], the outcome was Active. Further, in the data set on Brugia malayi [2], 100 µM produced 18.9% inhibition.

On to `CCCCCCCCCCCCCCSC1=NC(c2ccc(OC)cc2)C(C(=O)OCC)=C(C)N1` (centres undefined), for which the result in the data set with Brugia malayi [3], with Brugia malayi [11] and in the data set with Brugia malayi [21] was inactive. Moreover, the inhibition result in the data set with Brugia malayi [2], in the data set with Brugia malayi [6] and in the data set on Brugia malayi [7] was “inactive” each time.

`CCCCCSC1=NC(c2ccc(F)cc2)C(C(=O)OCC)=C(C)N1` (centres undefined): the outcome in the data set with Brugia malayi [1], in the data set on Brugia malayi [5] and in the data set on Brugia malayi [22] was Active. This compound displayed an inhibition at 100 µM in the data set on Brugia malayi [2] of 68.6%. For the same compound, the inhibition at 50 µM with Brugia malayi [6] worked out at 68.5%. The inhibition at 25 µM in the data set on Brugia malayi [7] is 25.8%. Also, the Activity in the data set with Brugia malayi [8] is 142.67; with Brugia malayi [23], 116.5; with Brugia malayi [9], 50%; in the data set with Brugia malayi [24], 30.8%; with Brugia malayi [10], 67.71%; in the data set on Brugia malayi [25], 38.1%. For the same compound, the figures for the Activity in the data set on Brugia malayi [26], in the data set with Brugia malayi [27] and in the data set with Mastomys coucha were 46.03%, 34.31% and “Non-toxic”, respectively.
